The subject of experiment [1] is Mycobacterium tuberculosis. In words: Antimycobacterial activity against Mycobacterium tuberculosis mc2 6230 harbouring pMV261 plasmid overexpressing inhA assessed as inhibition of bacterial growth measured after 7 days by 7H9 broth based dilution method. The experiment is classed as functional. Particulars: mc2 6230, 168 h, time 7 day.
Experiment [2] concerns Mycobacterium tuberculosis. In words: Induction of resistance development in Mycobacterium tuberculosis mc2 6230 harbouring pMV261 plasmid overexpressing inhA assessed as fold increase in MIC measured after 7 days by 7H10 agar based dilution method. In kind it is functional. Conditions: time 7 day.
Experiment [3] has as its system Mycobacterium tuberculosis. In words: Induction of resistance development in Mycobacterium tuberculosis harbouring katG W161R mutant assessed as resistance frequency at 5 times of MIC by visual analysis. In kind it is functional.
The subject of experiment [4] is Mycobacterium tuberculosis. In words: Antimycobacterial activity against Mycobacterium tuberculosis mc2 6230 harbouring pMV261 plasmid overexpressing inhA assessed as inhibition of bacterial growth measured after 7 days by 7H10 agar based dilution method. The experiment is classed as functional. Particulars: mc2 6230, 168 h, time 7 day.
Experiment [5] has as its system Mycobacterium tuberculosis. In words: Induction of resistance development in Mycobacterium tuberculosis mc2 6230 harbouring pMV261 plasmid overexpressing inhA assessed as fold increase in MIC measured after 7 days by 7H9 broth based dilution method. In kind it is functional. Conditions: time 7 day.
The test system of experiment [6] is Mycobacterium tuberculosis. The experiment can be described thus: Induction of resistance development in Mycobacterium tuberculosis harbouring katG amino acid change at stop codon mutant assessed as resistance frequency at 5 times of MIC by visual analysis. In kind it is functional.
The test system of experiment [7] is Mycobacterium tuberculosis. In words: Induction of resistance development in Mycobacterium tuberculosis harbouring katG G495D mutant assessed as resistance frequency at 20 times of MIC by visual analysis. In kind it is functional.
Experiment [8] relates to Mycobacterium tuberculosis. In words: Inhibition of mycolic acid biosynthesis in Mycobacterium tuberculosis mc2 6230 harbouring pMV261 plasmid overexpressing inhA assessed as decrease in keto-mycolic acid at 1.25 ug/ml incubated for 15 mins followed by 14C-labeled acetate addition measured after 7 hrs by TLC analysis. Particulars: dose 1.25 µg/ml, time 435.0 min. The experiment is classed as functional, organism-based. In short, it runs like this:
(§1)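 mc²6230 carrying pMV261-inhA, treated for 15 hrs at 37 °C with agitation in 7H9/OADC/tyloxapol/pantothenate. Then labelled with 1 μCi/mL [¹⁴C]acetate for 7 hrs. Mycolic acid methyl esters extracted, 50,000 cpm resolved by TLC (hexane/ethyl acetate 19/1, 2 runs) and exposed overnight.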

The test system of experiment [9] is Mycobacterium tuberculosis. The experiment can be described thus: Inhibition of mycolic acid biosynthesis in Mycobacterium tuberculosis mc2 6230 harbouring pMV261 plasmid overexpressing inhA assessed as decrease in alpha-mycolic acid at 1.25 ug/ml incubated for 15 mins followed by 14C-labeled acetate addition measured after 7 hrs by TLC analysis. Conditions: dose 1.25 µg/ml, time 435.0 min. The experiment is classed as functional, organism-based. In short, it runs like this:
as §1

Experiment [10] deals with Mycobacterium tuberculosis. In words: Induction of resistance development in Mycobacterium tuberculosis harbouring katG 186 del mutant assessed as resistance frequency at 20 times of MIC by visual analysis. In kind it is functional.
The test system of experiment [11] is Mycobacterium tuberculosis. In words: Induction of resistance development in Mycobacterium tuberculosis harbouring katG F594C mutant assessed as resistance frequency at 5 times of MIC by visual analysis. The experiment is classed as functional.
In experiment [12] the test system is Mycobacterium tuberculosis. The experiment can be described thus: Inhibition of mycolic acid biosynthesis in Mycobacterium tuberculosis mc2 6230 harbouring pMV261 plasmid overexpressing inhA assessed as decrease in methoxy-mycolic acid at 1.25 ug/ml incubated for 15 mins followed by 14C-labeled acetate addition measured after 7 hrs by TLC analysis. Particulars: dose 1.25 µg/ml, time 435.0 min. In kind it is functional, organism-based. In short, it runs like this: as §1

Converted amounts (≈) assume the structure as drawn. The source made the active and inactive calls. No cut-off for these calls is given here. Bounds are passed on as bounds.

As for `COc1cc(/C=N/NC(=O)c2ccncc2)ccc1OCc1cn(CCCNc2ccnc3cc(Cl)ccc23)nn1`, the minimum inhibitory concentration (MIC) (commonly the least concentration at which growth counts as inhibited) in [1] is 25 µg/mL (≈ 43.8 µM); in experiment [4], 6.25 µg/mL (≈ 10.9 µM). In addition, the “fold change (FC)” value in experiment [2] and in [5] was 25 throughout. Besides, the Activity in experiment [3] was 1.16 10^-6No_unit.

Turning to `COc1cc(/C=N/NC(=O)c2ccncc2)ccc1OCc1cn(CCNc2ccnc3cc(Cl)ccc23)nn1`, the results for the minimum inhibitory concentration (MIC) in [1] and in experiment [4] were 25 µg/mL (≈ 44.9 µM) and 12.5 µg/mL (≈ 22.4 µM), respectively. For the same molecule, the “fold change (FC)” value in experiment [2] and in [5] was 25 each time.

As for `O=C(N/N=C/c1ccc(OCc2cn(-c3ccnc4cc(Cl)ccc34)nn2)cc1)c1ccncc1`, the results for the minimal inhibitory concentration (MIC) in experiment [1] and in [4] were greater than 200 µg/mL and 6.25 µg/mL (≈ 12.9 µM), respectively. Further, the “fold change (FC)” value in experiment [2] and in [5] was 25 in each case.

Regarding `NNC(=O)c1ccncc1` [ISONIAZID], the MIC in experiment [1] and in experiment [4] was 1 µg/mL (≈ 7.29 µM) each time. The “fold change (FC)” value in experiment [2] and in experiment [5] was 20 throughout.

In the case of `COc1cc(/C=N/NC(=O)c2ccncc2)ccc1OCc1cn(-c2ccnc3cc(Cl)ccc23)nn1`, the MIC in [1] came out at 50 µg/mL (≈ 97.3 µM); in [4] it was 12.5 µg/mL (≈ 24.3 µM). For the same molecule, the “fold change (FC)” value in [2] and in experiment [5] was 25 throughout.

Regarding `O=C(N/N=C/c1ccc(OCc2cn(CCCNc3ccnc4cc(Cl)ccc34)nn2)cc1)c1ccncc1`, the Activity in experiment [6] is 1.52 10^-6No_unit; in [7], 5 10^-7No_unit. Also, the minimum inhibitory concentration (MIC) in [1] came out at 12.5 µg/mL (≈ 23.1 µM); in experiment [4], 6.25 µg/mL (≈ 11.6 µM). Further, the “fold change (FC)” value in experiment [2] and in [5] was 25 each time.

Consider `O=C(N/N=C/c1ccc(OCc2cn(CCNc3ccnc4cc(Cl)ccc34)nn2)cc1)c1ccncc1`, for which the MIC in [1] was found to be 12.5 µg/mL (≈ 23.7 µM); in [4] it was 6.25 µg/mL (≈ 11.9 µM). Moreover, the “fold change (FC)” value in experiment [2] and in experiment [5] was 25 each time.

As to `O=C(N/N=C/c1ccccc1-n1cc(CN2CCN(c3ccnc4cc(Cl)ccc34)CC2)nn1)c1ccncc1`, the MIC in experiment [1] and in experiment [4] was 6.25 µg/mL (≈ 11.3 µM) each time. Further, the inhibition entry in experiment [8], in experiment [9] and in [12] was “inactive” in each case. Further, the results for the Activity in [10] and in experiment [11] were 7.1 10^-7No_unit and 1.8 10^-6No_unit, respectively. The “fold change (FC)” value in [2] and in experiment [5] was 25 in each case.

Source of the values: ChEMBL document CHEMBL5346861, “Designing quinoline-isoniazid hybrids as potent anti-tubercular agents inhibiting mycolic acid biosynthesis” (Eur J Med Chem, 2022).
